Assay results as given in ChEMBL document CHEMBL4665627 (Eur J Med Chem, 2019).
Values after ≈ are worked out from the molar mass of the structure shown. Active and inactive are the calls of the source. No cut-off for these calls is given here.

What was measured:
Aspergillus fumigatus = assay: Antifungal activity against Aspergillus fumigatus assessed as inhibition of fungal growth after 24 hrs by CLSI protocol based two fold serial dilution method; type: functional
Summary of the method: (§1)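 Two-fold serial broth dilution in 96-well plates following CLSI; MIC (mM) taken as the lowest concentration giving complete growth inhibition; MIC values from three independent experiments.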

DNA [1] = assay: Binding affinity to Klebsiella pneumoniae DNA assessed as red shift in absorption spectra by UV-Vis spectroscopy; type: nucleic-acid assay
Summary of the method: (§2)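 DNA isolated from K. pneumoniae held at fixed concentration while test compound is added in stepwise, proportional increments; UV-vis absorption spectra recorded, following the 260 nm DNA band.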

DNA [2] = assay: Binding affinity to Klebsiella pneumoniae DNA assessed as increase in absorption peak of DNA by UV-Vis spectroscopy; type: nucleic-acid assay; summary of the method: as §2
DNA [3] = assay: Competitive binding affinity to Klebsiella pneumoniae DNA assessed as increase in DNA intercalation by measuring increase in absorbance at around 260 nm by UV spectroscopy; type: nucleic-acid assay
Summary of the method: (§3)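 Competitive binding with neutral red as spectral probe on K. pneumoniae DNA, monitored by UV-vis absorption spectroscopy.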

Staphylococcus aureus [4] = assay: Antibacterial activity against Staphylococcus aureus ATCC 29213 assessed as inhibition of bacterial growth after 24 hrs by CLSI protocol based two fold serial dilution method; type: functional
Klebsiella pneumoniae [5] = assay: Antibacterial activity against Klebsiella pneumoniae measured every 24 hrs after 10 passages by serial dilution method; type: functional, organism-based
Candida albicans [6] = assay: Antifungal activity against Candida albicans assessed as inhibition of fungal growth after 24 hrs by CLSI protocol based two fold serial dilution method; type: functional; summary of the method: as §1
Escherichia coli [7] = assay: Synergistic antibacterial activity against Escherichia coli assessed as fractional inhibitory concentration index in presence of cefathiamidine by CLSI protocol based two fold serial dilution method; type: functional
Klebsiella pneumoniae [8] = assay: Synergistic antibacterial activity against Klebsiella pneumoniae assessed as fractional inhibitory concentration index in presence of cefathiamidine by CLSI protocol based two fold serial dilution method; type: functional
DNA [9] = assay: Competitive binding affinity to Klebsiella pneumoniae DNA assessed as increase in DNA-NR probe absorption intensity at wavelength of 460 nm by UV spectroscopy; type: nucleic-acid assay; summary of the method: as §3
Klebsiella pneumoniae [10] = assay: Induction of membrane permeabilization in Klebsiella pneumoniae at 12 times MIC measured after 1 hr by propidium iodide staining based fluorescence assay; type: functional, organism-based
Candida albicans [11] = assay: Antifungal activity against Candida albicans ATCC 90023 assessed as inhibition of fungal growth after 24 hrs by CLSI protocol based two fold serial dilution method; type: functional; summary of the method: as §1
Escherichia coli [12] = assay: Antibacterial activity against Escherichia coli assessed as inhibition of bacterial growth after 24 hrs by CLSI protocol based two fold serial dilution method; type: functional; summary of the method: as §1
Saccharomyces cerevisiae = assay: Inhibition of Saccharomyces cerevisiae CGMCC 2.145 chitin synthase at 300 ug/ml using GlcNAc and UDP-GlcNAc as substrate incubated for 60 mins by microplate reader analysis relative to control; conditions: dose 300.0 µg/ml
Summary of the method: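 Chitin synthase inhibition ratio measured at 300 µg/mL test compound, relative to untreated control.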

Acinetobacter baumannii = assay: Antibacterial activity against Acinetobacter baumannii assessed as inhibition of bacterial growth after 24 hrs by CLSI protocol based two fold serial dilution method; type: functional; summary of the method: as §1
Enterococcus faecalis = assay: Antibacterial activity against Enterococcus faecalis assessed as inhibition of bacterial growth after 24 hrs by CLSI protocol based two fold serial dilution method; type: functional; summary of the method: as §1
DNA gyrase = DNA gyrase (Escherichia coli, UniProt P0AES4+P0AES6); assay: Inhibition of Escherichia coli DNA gyrase holoenzyme assessed as reduction in pBR322 DNA supercoiling using pBR322 plasmid DNA as substrate incubated for 90 mins in presence of ATP by ethidium bromide staining based agarose gel electrophoresis analysis; type: protein-complex assay
Klebsiella pneumoniae [13] = assay: Antibacterial activity against Klebsiella pneumoniae assessed as bacterial growth inhibition in presence of cefathiamidine by CLSI protocol based two fold serial dilution method; type: functional; summary of the method: as §1
Klebsiella pneumoniae [14] = assay: Potentiation of cefathiamidine-induced antibacterial activity against Klebsiella pneumoniae assessed as fold reduction in cefathiamidine MIC by CLSI protocol based two fold serial dilution method; type: functional
Klebsiella pneumoniae [15] = assay: Antibacterial activity against Klebsiella pneumoniae assessed as inhibition of bacterial growth after 24 hrs by CLSI protocol based two fold serial dilution method; type: functional; summary of the method: as §1
DNA [16] = assay: Competitive binding affinity to Klebsiella pneumoniae DNA assessed as intercalating activity by measuring decrease in DNA-NR probe absorption spectra at wavelength of 530 nm by UV spectroscopy; type: nucleic-acid assay; summary of the method: as §3
DNA [17] = assay: Binding affinity to Klebsiella pneumoniae DNA assessed as cleavage of DNA at 50 uM and pH 7.4 and 37 °C incubated for 6 hrs by gel electrophoresis analysis
Staphylococcus aureus [18] = assay: Antibacterial activity against Staphylococcus aureus assessed as bacterial growth inhibition in presence of cefathiamidine by CLSI protocol based two fold serial dilution method; type: functional; summary of the method: as §1
Candida parapsilosis = assay: Antifungal activity against Candida parapsilosis ATCC 22019 assessed as inhibition of fungal growth after 24 hrs by CLSI protocol based two fold serial dilution method; type: functional; conditions: Lodderomyces parapsilosis; summary of the method: as §1
Staphylococcus aureus [19] = assay: Antibacterial activity against Staphylococcus aureus ATCC 25923 assessed as inhibition of bacterial growth after 24 hrs by CLSI protocol based two fold serial dilution method; type: functional; summary of the method: as §1
Candida tropicalis = assay: Antifungal activity against Candida tropicalis assessed as inhibition of fungal growth after 24 hrs by CLSI protocol based two fold serial dilution method; type: functional; summary of the method: as §1
[20] = Cytotoxicity against mouse RAW264.7 cells assessed as cell viability at 128 ug/ml after 72 hrs by MTT assay relative to control; type: cell-based; conditions: at 128 µg/mL, read-out: Activity
Summary of the method: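 RAW 264.7 mouse macrophage cells exposed to test compound; viability by colorimetric MTT proliferation assay; standard deviation from three independent experiments.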

[21] = Inhibition of Saccharomyces cerevisiae CGMCC 2.145 chitin synthase using GlcNAc and UDP-GlcNAc as substrate incubated for 60 mins by microplate reader analysis
Summary of the method: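 Chitin synthase IC50 determined from concentration–inhibition curves.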

Pseudomonas aeruginosa [22] = assay: Antibacterial activity against Pseudomonas aeruginosa assessed as inhibition of bacterial growth after 24 hrs by CLSI protocol based two fold serial dilution method; type: functional; summary of the method: as §1
Staphylococcus aureus [23] = assay: Synergistic antibacterial activity against methicillin-resistant Staphylococcus aureus assessed as fractional inhibitory concentration index in presence of cefathiamidine by CLSI protocol based two fold serial dilution method; type: functional
Summary of the method: (§4)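 Checkerboard-type pairing, with each agent tested alone and combined by CLSI two-fold serial dilution. MICs are from three independent experiments. FIC index = (MIC of A combined/MIC of A alone) + (MIC of B combined/MIC of B alone). An index ≤1 is read as synergistic and 1–2 as additive.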

Staphylococcus aureus [24] = assay: Antibacterial activity against Staphylococcus aureus assessed as inhibition of bacterial growth after 24 hrs by CLSI protocol based two fold serial dilution method; type: functional; summary of the method: as §1
Escherichia coli [25] = assay: Antibacterial activity against Escherichia coli assessed as bacterial growth inhibition in presence of cefathiamidine by CLSI protocol based two fold serial dilution method; type: functional; summary of the method: as §1
DNA [26] = assay: Binding affinity to Klebsiella pneumoniae DNA assessed as hyperchromic shift by UV-Vis spectroscopy; type: nucleic-acid assay; summary of the method: as §2
Klebsiella pneumoniae [27] = assay: Bactericidal activity against Klebsiella pneumoniae assessed as log reduction in viable bacteria at 4 times MIC incubated for 1 hr followed by plating on agar plate and measured after 24 hrs by time kill assay; type: functional
Summary of the method: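 Time-kill kinetics for K. pneumoniae at 4 × MIC.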

Pseudomonas aeruginosa [28] = assay: Antibacterial activity against Pseudomonas aeruginosa ATCC 27853 assessed as inhibition of bacterial growth after 24 hrs by CLSI protocol based two fold serial dilution method; type: functional; summary of the method: as §1
Escherichia coli [29] = assay: Antibacterial activity against Escherichia coli ATCC 25922 assessed as inhibition of bacterial growth after 24 hrs by CLSI protocol based two fold serial dilution method; type: functional; summary of the method: as §1
Staphylococcus aureus [30] = assay: Antibacterial activity against methicillin-resistant Staphylococcus aureus assessed as bacterial growth inhibition in presence of cefathiamidine by CLSI protocol based two fold serial dilution method; type: functional; summary of the method: as §4
DNA [31] = assay: Binding affinity to Klebsiella pneumoniae DNA assessed as intercalating activity by measuring intrinsic binding constant by UV-Vis spectroscopy; type: nucleic-acid assay; summary of the method: as §2
Staphylococcus aureus [32] = assay: Additive antibacterial activity against Staphylococcus aureus assessed as fractional inhibitory concentration index in presence of cefathiamidine by CLSI protocol based two fold serial dilution method; type: functional
Staphylococcus aureus [33] = assay: Antibacterial activity against methicillin-resistant Staphylococcus aureus N315 assessed as inhibition of bacterial growth after 24 hrs by CLSI protocol based two fold serial dilution method; type: functional

CCn1cc(-c2csc(N)n2)c(=O)c2cc(F)c(N3CCN(CC#N)CC3)cc21
MIC (Aspergillus fumigatus): 19 µM (≈ 7.84 µg/mL) | Activity (DNA [1]): Active | Activity (DNA [2]): Active | Activity (DNA [3]): Active | MIC (Staphylococcus aureus [4]): 10 µM (≈ 4.12 µg/mL) | Activity (Klebsiella pneumoniae [5]): Active | MIC (Candida albicans [6]): 10 µM (≈ 4.12 µg/mL) | fractional inhibitory concentration index (FICI) (Escherichia coli [7]): 0.73 | fractional inhibitory concentration index (FICI) (Klebsiella pneumoniae [8]): 0.7 | Activity (DNA [9]): Active | Activity (Klebsiella pneumoniae [10]): Active | MIC (Candida albicans [11]): 10 µM (≈ 4.12 µg/mL) | MIC (Escherichia coli [12]): 39 µM (≈ 16.1 µg/mL) | inhibition (Saccharomyces cerevisiae): 64.6% | MIC (Acinetobacter baumannii): 19 µM (≈ 7.84 µg/mL) | MIC (Enterococcus faecalis): 19 µM (≈ 7.84 µg/mL) | IC50 (DNA gyrase): 16.7 µM | MIC (Klebsiella pneumoniae [13]): 1 µM | fold change (FC) (Klebsiella pneumoniae [14]): 2 | MIC (Klebsiella pneumoniae [15]): 5 µM (≈ 2.06 µg/mL) | Activity (DNA [16]): Active | Activity (DNA [17]): inactive | MIC (Staphylococcus aureus [18]): 10 µM | MIC (Candida parapsilosis): 19 µM (≈ 7.84 µg/mL) | MIC (Staphylococcus aureus [19]): 10 µM (≈ 4.12 µg/mL) | MIC (Candida tropicalis): 39 µM (≈ 16.1 µg/mL) | viability at 72 h, 128 ug/ml [20]: 80.2% | IC50 [21]: 180 µM | MIC (Pseudomonas aeruginosa [22]): 19 µM (≈ 7.84 µg/mL) | fractional inhibitory concentration index (FICI) (Staphylococcus aureus [23]): 0.61 | MIC (Staphylococcus aureus [24]): 10 µM (≈ 4.12 µg/mL) | MIC (Escherichia coli [25]): 10 µM | Activity (DNA [26]): Active | Activity (Klebsiella pneumoniae [27]): >2.5 log10CFU/ml | MIC (Pseudomonas aeruginosa [28]): 19 µM (≈ 7.84 µg/mL) | MIC (Escherichia coli [29]): 10 µM (≈ 4.12 µg/mL) | MIC (Staphylococcus aureus [30]): 2 µM | K (DNA [31]): 1.43 10^4L/mol | fractional inhibitory concentration index (FICI) (Staphylococcus aureus [32]): 1.12 | MIC (Staphylococcus aureus [33]): 19 µM (≈ 7.84 µg/mL)

CCn1cc(-c2csc(N)n2)c(=O)c2cc(F)c(N3CCN(Cc4ccc(Cl)cc4)CC3)cc21
MIC (Aspergillus fumigatus): 515 µM (≈ 256 µg/mL) | MIC (Staphylococcus aureus [4]): 64 µM (≈ 31.9 µg/mL) | MIC (Candida albicans [6]): 32 µM (≈ 15.9 µg/mL) | MIC (Candida albicans [11]): 64 µM (≈ 31.9 µg/mL) | MIC (Escherichia coli [12]): 32 µM (≈ 15.9 µg/mL) | inhibition (Saccharomyces cerevisiae): 56.2% | MIC (Acinetobacter baumannii): 32 µM (≈ 15.9 µg/mL) | MIC (Enterococcus faecalis): 16 µM (≈ 7.97 µg/mL) | MIC (Klebsiella pneumoniae [15]): 129 µM (≈ 64.2 µg/mL) | MIC (Candida parapsilosis): 16 µM (≈ 7.97 µg/mL) | MIC (Staphylococcus aureus [19]): 16 µM (≈ 7.97 µg/mL) | MIC (Candida tropicalis): 32 µM (≈ 15.9 µg/mL) | IC50 [21]: 320 µM | MIC (Pseudomonas aeruginosa [22]): 257 µM (≈ 128 µg/mL) | MIC (Staphylococcus aureus [24]): 64 µM (≈ 31.9 µg/mL) | MIC (Pseudomonas aeruginosa [28]): 32 µM (≈ 15.9 µg/mL) | MIC (Escherichia coli [29]): 32 µM (≈ 15.9 µg/mL) | MIC (Staphylococcus aureus [33]): 16 µM (≈ 7.97 µg/mL)
